ChEMBL document CHEMBL4837227, “Discovery and development of 2-aminobenzimidazoles as potent antimalarials” (Eur J Med Chem, 2021)
In brackets after ≈: the same amount, converted by molar mass. Activity calls are given as the source filed them. No cut-off for these calls is given here.

Assays:
Plasmodium falciparum [1] = experiment: Antimalarial activity against Plasmodium falciparum 3D7 assessed as reduction in parasite growth measured after 72 hrs by Monash assay based fluorescence analysis; type: functional, organism-based; conditions: 3D7, 72 h
Method in brief: (§1)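 Asynchronous P. falciparum cultures were grown continuously in complete RPMI with 25 mM HEPES, 0.5% Albumax II, 0.37 mM hypoxanthine and 2.0 g/l bicarbonate. They were exposed to serially diluted compound for 72 h. Controls were DMSO (0.01%) and a reference positive control. Fluorescence was read after 2 h in the dark at room temperature. IC50 is mean SEM from technical duplicate or triplicate, at least three biological replicates.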

[2] = test system: Plasmodium falciparum 3D7; experiment: (§2) Binding affinity to Plasmodium falciparum 3D7 AMA1 (104 to 438 residues) expressed in Escherichia coli BL21(DE3) by surface plasmon resonance assay
[3] = Kinetic solubility of the compound at pH 2 measured after 30 mins by nephelometry; type: physicochemical; conditions: buffer, read-out: Kinetic_solubility
Method in brief: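 Compound in DMSO was spiked into 0.01 M HCl (pH ~2.0) at a final DMSO of 1%. After 30 min, nephelometry gave a solubility range.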

[4] = Selectivity index, ratio of IC50 for cytotoxicity against human HEK293 cells to antiplasmodial activity against Plasmodium falciparum 3D7; type: toxicity, cell-based; conditions: read-out: Ratio IC50
[5] = Metabolic stability in human liver microsomes assessed as intrinsic clearance at 1 uM measured per mg protein after 60 mins in presence of NADPH regenerating system by LC-MS analysis; type: ADME, Microsome; conditions: read-out: CLH
Method in brief: (§3)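 Compound was incubated at 37 °C with liver microsomes at 0.4 mg/mL protein. The reaction was started with an NADPH-regenerating system and quenched at time points over 60 min with acetonitrile containing diazepam as internal standard. No-NADPH controls were quenched at 2, 30 and 60 min.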

Plasmodium falciparum [6] = experiment: Antimalarial activity against artemisinin-resistant Plasmodium falciparum Cam3.II^C580Y expressing K13 mutant assessed as reduction in parasite growth measured after 72 hrs by Monash assay based fluorescence analysis; type: functional, organism-based
Method in brief: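 Asynchronous culture, 72 h compound exposure. Compounds prepared at […] (twice the top concentration) in complete RPMI (25 mM HEPES, 0.5% Albumax II, 0.37 mM hypoxanthine, sodium bicarbonate), then serially diluted. Fluorescence read after 2 h room-temperature dark incubation. Negative control 0.01% DMSO. IC50 as mean SEM, n ≥ 3 biological replicates, each in technical duplicate or triplicate.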

[7] = Metabolic stability in mouse liver microsomes assessed as intrinsic clearance at 1 uM measured per mg protein for 60 mins in presence of NADPH regenerating system by LC-MS analysis; type: ADME, Microsome; conditions: read-out: CLH; method in brief: as §3
[8] = Kinetic solubility of the compound at pH 6.5 measured after 30 mins by nephelometry; conditions: buffer, read-out: Kinetic_solubility
HEK293 = experiment: Cytotoxicity against human HEK293 cells assessed as reduction in cell viability at 50 uM measured after 24 hrs by MTT assay; conditions: hek293, 24 h
Plasmodium falciparum [9] = experiment: Antimalarial activity against artemisinin-sensitive Plasmodium falciparum Cam3.II^rev expressing wild type K13 assessed as reduction in parasite growth measured after 72 hrs by Monash assay based fluorescence analysis; type: functional, organism-based; method in brief: as §1
[10] = Metabolic stability in human liver microsomes assessed as half-life at 1 uM measured for 60 mins in presence of NADPH regenerating system by LC-MS analysis; type: ADME, Microsome; method in brief: as §3
[11] = Metabolic stability in mouse liver microsomes assessed as half-life at 1 uM measured for 60 mins in presence of NADPH regenerating system by LC-MS analysis; type: ADME, Microsome; method in brief: as §3
Plasmodium falciparum [12] = experiment: Antimalarial activity against synchronous ring stage of Plasmodium falciparum Dd2 assessed as parasite growth inhibition incubated for 72 hrs by Griffith assay based fluorescence analysis; type: functional, organism-based; conditions: Dd2, 72 h
Method in brief: (§4)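 22-point dose-response, 3 per log, final 40 µM top, 0.4% DMSO. 72 h at 37 °C under 90% N2/5% CO2/5% O2. DAPI stain, confocal imaging. IC50 from 4-parameter fit normalised to in-plate puromycin and DMSO controls.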

[13] = Selectivity index, ratio of IC50 for antimalarial activity against Plasmodium falciparum Dd2 to IC50 of antimalarial activity against Plasmodium falciparum 3D7; type: functional
Plasmodium falciparum [14] = experiment: Antimalarial activity against synchronous ring stage of Plasmodium falciparum 3D7 assessed as parasite growth inhibition incubated for 72 hrs by Griffith assay based fluorescence analysis; type: functional, organism-based; conditions: 3D7, 72 h; method in brief: as §4
[15] = as §2
Plasmodium falciparum [16] = experiment: Antiplasmodial activity against PfATP4 inhibitor SJ557733-resistant Plasmodium falciparum Dd2 assessed as reduction in parasite growth incubated for 72 hrs by Griffith assay based fluorescence analysis; type: functional, organism-based; conditions: Dd2, 72 h; method in brief: as §4
Plasmodium falciparum [17] = experiment: Selectivity index, ratio of IC50 for antimalarial activity against PfATP4 inhibitor SJ557733-resistant Plasmodium falciparum Dd2 to IC50 of antimalarial activity against Plasmodium falciparum Dd2; type: functional

In the case of `Nc1nc2ccccc2n1-c1cccc(Cl)c1O`, the IC50 (Plasmodium falciparum [1]) is reported as over 500 nM.
With `Nc1nc2ccccc2n1-c1c(O)cccc1F` the IC50 (Plasmodium falciparum [1]) was 321 nM.
For `Nc1nc2ccccc2n1-c1ccccc1F`, the IC50 (Plasmodium falciparum [1]) was over 500 nM and the Activity [2] was “inactive”.
With `Oc1ccccc1-n1cnc2ccccc21` the IC50 (Plasmodium falciparum [1]) was over 500 nM.
For `Nc1nc2ccccc2n1-c1cccnc1O`, the IC50 (Plasmodium falciparum [1]) was over 500 nM.
For `Oc1ccccc1-n1c(NC2CCCCC2)nc2ccccc21`, the IC50 (Plasmodium falciparum [1]) was 333 nM.
Compound `Nc1nc2ccccc2n1-c1cccc2ccoc12` has an IC50 (Plasmodium falciparum [1]) of over 500 nM.
`Cc1cccc(O)c1-n1c(N)nc2ccccc21` gave an IC50 (Plasmodium falciparum [1]) of 135 nM.
Work on `Nc1nccnc1-c1ccccc1O` yielded an IC50 (Plasmodium falciparum [1]) of over 500 nM.
For `COc1ccc(-n2c(N)nc3ccccc32)c(O)c1`, the solubility kinetic at 0.5 h [3] was over 100 µg/mL, the selectivity ratio [4] was over 1000 and the microsomal CLint at 1 µM [5] was 14 µL/min/mg. For the same compound, the IC50 (Plasmodium falciparum [6]) was 168 nM, the microsomal CLint at 1 µM [7] was 271 µL/min/mg and the solubility kinetic at 0.5 h [8] was 50 µg/mL (≈ 196 µM). For the same compound, the IC50 (Plasmodium falciparum [1]) was 43 nM, the Activity (HEK293) was “Non-Toxic” and the IC50 (Plasmodium falciparum [9]) was 212 nM. For the same compound, the half-life at 1 µM [10] was 2.07 h and the half-life at 1 µM [11] was 0.1 h.
`Nc1nc2ccccc2n1CCO` showed an IC50 (Plasmodium falciparum [1]) of over 500 nM.
With `N#Cc1ccc(-n2c(N)nc3ccccc32)cc1` the IC50 (Plasmodium falciparum [1]) was over 500 nM and the Activity [2] was “inactive”.
For `CC(C)CNc1nc2ccccc2n1-c1ccccc1O`, the IC50 (Plasmodium falciparum [1]) was 356 nM.
For `COc1ccc(C[C@H](N)C(=O)N[C@H]2[C@@H](O)[C@H](n3cnc4c(N(C)C)ncnc43)O[C@@H]2CO)cc1` [PUROMYCIN], the IC50 (Plasmodium falciparum [12]) was 114 nM, the Ratio IC50 [13] was 0.8 and the IC50 (Plasmodium falciparum [14]) was 149 nM.
In the case of `COc1ccccc1-n1c(N)nc2ccccc21`, the IC50 (Plasmodium falciparum [1]) is reported as over 500 nM and the Activity [2] is reported as “inactive”.
`Oc1cccc(-c2nc3ccccc3[nH]2)c1` gave a Kd [15] of 800000 nM.
Compound `CCCNc1nc2ccccc2n1-c1ccccc1O` has an IC50 (Plasmodium falciparum [1]) of over 500 nM.
`Nc1nc2ccccc2n1-c1ncccc1O` gave an IC50 (Plasmodium falciparum [1]) of over 500 nM.
`Nc1cccc(-c2nc3ccccc3[nH]2)c1` showed a Kd [15] of 500000 nM.
With `Nc1nc2ccccc2n1-c1cccc(O)c1` the IC50 (Plasmodium falciparum [1]) was over 500 nM and the Activity [2] was “inactive”.
`Nc1nn(-c2ccccc2O)c2ccccc12` showed an IC50 (Plasmodium falciparum [1]) of over 500 nM.
`Nc1nc2ccccc2n1-c1cnccc1O` showed an IC50 (Plasmodium falciparum [1]) of over 500 nM.
`N#Cc1cc(NC(=O)[C@H]2c3ccccc3C(=O)N(CC(F)(F)F)[C@@H]2c2cccnc2)ccc1F` [SJ-733] gave an IC50 (Plasmodium falciparum [16]) of over 8000 nM, an IC50 (Plasmodium falciparum [12]) of 58.7 nM and a Ratio IC50 (Plasmodium falciparum [17]) of over 135.
With `Nc1nc2ccccc2n1-c1ccccc1CO` the IC50 (Plasmodium falciparum [1]) was over 500 nM and the Activity [2] was “inactive”.
With `Nc1nc2ccccc2n1[C@H]1CCC[C@@H]1O` the IC50 (Plasmodium falciparum [1]) was over 500 nM.
`Nc1cc(N)cc(-c2nc3ccccc3[nH]2)c1` showed a Kd [15] of 100000 nM.
`Nc1nc2ccccc2n1-c1ccc2ccccc2c1O` showed a selectivity ratio [4] of over 1000, an IC50 (Plasmodium falciparum [6]) of 114 nM and an IC50 (Plasmodium falciparum [1]) of 38 nM. For the same compound, the Activity (HEK293) was “Non-Toxic” and the IC50 (Plasmodium falciparum [9]) was 105 nM.
Compound `Nc1nc2ccccc2n1-c1ccccc1O` has an IC50 (Plasmodium falciparum [16]) of 46 nM, a solubility kinetic at 0.5 h [3] of over 100 µg/mL and an IC50 (Plasmodium falciparum [12]) of 97.3 nM. The selectivity ratio [4] was over 1000, the microsomal CLint at 1 µM [5] was under 7 µL/min/mg and the IC50 (Plasmodium falciparum [6]) was 264 nM. It also gave a Ratio IC50 [13] of 4.4, an IC50 (Plasmodium falciparum [14]) of 22.2 nM and a Ratio IC50 (Plasmodium falciparum [17]) of 0.5. For the same compound, the microsomal CLint at 1 µM [7] was 22 µL/min/mg, the solubility kinetic at 0.5 h [8] was over 100 µg/mL and the IC50 (Plasmodium falciparum [1]) was 77 nM. For the same compound, the Activity (HEK293) was “Non-Toxic”, the IC50 (Plasmodium falciparum [9]) was 350 nM and the Activity [2] was “inactive”. The half-life at 1 µM [10] was over 4.25 h and the half-life at 1 µM [11] was 1.3 h.
For `Nc1ccc(-n2c(N)nc3ccccc32)cc1`, the IC50 (Plasmodium falciparum [1]) was over 500 nM and the Activity [2] was “inactive”.
Compound `Nc1nc2ccccc2n1-c1cccc2cc[nH]c12` has an IC50 (Plasmodium falciparum [1]) of over 500 nM.
Compound `Nc1nc2ccccc2n1-c1cc(Cl)ccc1O` has an IC50 (Plasmodium falciparum [1]) of 162 nM.
With `CCc1nc(N)nc(N)c1-c1ccc(Cl)cc1` [PYRIMETHAMINE] the IC50 (Plasmodium falciparum [12]) was over 40000 nM, the Ratio IC50 [13] was over 8000 and the IC50 (Plasmodium falciparum [14]) was 4.7 nM.
